Molecules are shown by their SMILES.

One data set is described as follows: Stability of the compound in simulated gastric juice assessed as half life at 1 uM by LC/MS/MS analysis. The class given is physicochemical.
Conditions: not given
A digest of the protocol:
(§1)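 Prodrug added from acetonitrile stock (100 μM) to rat plasma or simulated gastric juice at final 1 μM. Held at 37 °C, sampled 0, 15, 30, 60, 120 min. Quenched with two volumes cold acetonitrile containing internal standard, centrifuged, supernatant analyzed by LC-MS/MS. Half-life as mean of duplicate experiments.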
One may read the half-life as the time needed for the level to fall by half in the phase considered. Take `CCCc1nc(C(C)(C)O)c(C(=O)OCOC(=O)C23CC4CC(CC(C4)C2)C3)n1Cc1ccc(-c2ccccc2-c2nnn[nH]2)cc1`: the half-life at 1 µM is 312 min.

Consider `CCCc1nc(C(C)(C)O)c(C(=O)OC(C)OC(=O)C2CCCCC2)n1Cc1ccc(-c2ccccc2-c2nnn[nH]2)cc1` (stereo not drawn), for which the half-life at 1 µM was 928 min.

On to `CCCc1nc(C(C)(C)O)c(C(=O)OCc2oc(=O)oc2C)n1Cc1ccc(-c2ccccc2-c2nnn[nH]2)cc1` [OLMESARTAN MEDOXOMIL], for which the half-life at 1 µM was > 1000 min.

A further data set can be described thus: Stability of the compound in rat liver microsomes assessed as half life at 1 uM by LC/MS/MS analysis. It counts as ADME, Microsome.
Conditions: not given
A digest of the protocol: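 Rat liver microsomes (0.5 mg/mL total protein) with 1.2 mM NADPH in 100 mM phosphate buffer pH 7.4; prodrug added from acetonitrile stock (100 μM) to final 1 μM. Kept at 37 °C, sampled 0, 15, 30, 60, 120 min. Stopped with two volumes cold acetonitrile plus internal standard, centrifuged, supernatant by LC-MS/MS. Mean of duplicate experiments.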
(In general: Liver microsomes are vesicles of endoplasmic reticulum, rich in cytochrome P450 enzymes.)
Regarding `CCCc1nc(C(C)(C)O)c(C(=O)OCOC(=O)C23CC4CC(CC(C4)C2)C3)n1Cc1ccc(-c2ccccc2-c2nnn[nH]2)cc1`, the half-life at 1 µM turned out to be 2.28 min.

For `CCCc1nc(C(C)(C)O)c(C(=O)OC(C)OC(=O)C2CCCCC2)n1Cc1ccc(-c2ccccc2-c2nnn[nH]2)cc1` (stereo not drawn), the half-life at 1 µM worked out at 2.7 min.

Consider `CCCc1nc(C(C)(C)O)c(C(=O)OCc2oc(=O)oc2C)n1Cc1ccc(-c2ccccc2-c2nnn[nH]2)cc1` [OLMESARTAN MEDOXOMIL], for which the half-life at 1 µM was determined as 4.95 min.

The next data set can be described thus: Stability of the compound in rat plasma assessed as half life at 1 uM by LC/MS/MS analysis. It counts as ADME, cell-free.
Conditions: not given
A digest of the protocol:
as §1
On to `CCCc1nc(C(C)(C)O)c(C(=O)OCOC(=O)C23CC4CC(CC(C4)C2)C3)n1Cc1ccc(-c2ccccc2-c2nnn[nH]2)cc1`, for which the half-life at 1 µM stood at 10 min.

On to `CCCc1nc(C(C)(C)O)c(C(=O)OC(C)OC(=O)C2CCCCC2)n1Cc1ccc(-c2ccccc2-c2nnn[nH]2)cc1` (stereo not drawn), for which the half-life at 1 µM amounted to 9.68 min.

Regarding `CCCc1nc(C(C)(C)O)c(C(=O)OCc2oc(=O)oc2C)n1Cc1ccc(-c2ccccc2-c2nnn[nH]2)cc1` [OLMESARTAN MEDOXOMIL], the half-life at 1 µM turned out to be 0.956 min.

The next data set is described as follows: Metabolic stability in rat plasma assessed as compound remaining at 50 ug/mL after 30 mins by LC-MS/MS analysis. It counts as ADME, cell-free. To be noted: read-out: Stability. In short, it runs like this:
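Prodrug at 50 μg/mL in rat plasma, incubated 30 min at 37 °C; samples analyzed immediately by LC-MS/MS, reported as percent of compound remaining.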
Take `CCCc1nc(C(C)(C)O)c(C(=O)OC(C)OC(=O)c2ccccc2)n1Cc1ccc(-c2ccccc2-c2nnn[nH]2)cc1` (stereo not drawn): the remaining at 0.5 h, 50 ug/mL is 85.8%.

Turning to `CCCc1nc(C(C)(C)O)c(C(=O)OCOC(=O)C23CC4CC(CC(C4)C2)C3)n1Cc1ccc(-c2ccccc2-c2nnn[nH]2)cc1`, the remaining at 0.5 h, 50 ug/mL turned out to be 79.8%.

`CCCc1nc(C(C)(C)O)c(C(=O)OCc2c[nH]c(=O)[nH]c2=O)n1Cc1ccc(-c2ccccc2-c2nnn[nH]2)cc1`: the remaining at 0.5 h, 50 ug/mL amounted to 96.3%.

As for `CCCCCCCCOC(=O)c1c(C(C)(C)O)nc(CCC)n1Cc1ccc(-c2ccccc2-c2nnn[nH]2)cc1`, the remaining at 0.5 h, 50 ug/mL was determined as 90.2%.
